Measurements gathered from unrelated publications.
Lines come from different studies, so protocols differ.
Target: Serine/threonine-protein kinase PLK3 (PLK3, Homo sapiens, UniProt Q9H4B4)

For `COc1cc(-c2cc(-c3ccc(N4CCNCC4)cc3)cnc2C)cc(OC)c1OC`, the inhibition was 4% (enzyme activity, inhibitor; 0.1 µM).
`CNC(=O)Nc1ccc2c(c1)[C@@]1(CC2)OC(=O)N(CC(=O)N(Cc2ccc(F)cc2)[C@@H](C)C(F)(F)F)C1=O` gave a remaining binding of 84% (cell-free assay, competition with immobilised ligand; 1 µM).
For `O=C(Nc1cnn(-c2csc(C(=O)NC3COC3)c2)c1)Nc1ccccc1Cl`, the remaining activity was 96.1% (enzyme activity, inhibitor; 5 µM).
For `CC(C)(O)[C@H]1CC[C@H](Nc2ccc3ncc(-c4cccc(C(F)(F)F)c4)n3n2)CC1`, the remaining activity was 102% (enzyme activity, inhibitor; 1 µM).
The inhibition of `CCN(CC)CCNC(=O)c1c(C)[nH]c(/C=C2\C(=O)Nc3ccc(F)cc32)c1C` is reported as -10% (enzyme activity, inhibitor; 0.3 µM).
The inhibition of `CS(=O)(=O)Nc1cccc(-c2csc(NC(=O)CSc3nc4nccnc4c(=O)n3CCc3ccccc3)n2)c1` is reported as 6% (enzyme activity, inhibitor; 10 µM).
The remaining binding of `CCS(=O)(=O)c1cc2cc(C[C@@](O)(CC(C)(C)c3ccc(F)cc3C(N)=O)C(F)(F)F)[nH]c2cn1` is reported as 99% (cell-free assay, competition with immobilised ligand; 1 µM).
The inhibition of `COc1cc2ncnc(Nc3ccc(Oc4ccccc4)c(C)c3C)c2cc1OC` is reported as -16% (enzyme activity, inhibitor; 1 µM).
`COc1cc2c(Nc3ccc(Br)cc3F)ncnc2cc1OCC1CCN(C)CC1` gave a remaining signal of 95% (cell-free assay; 0.5 µM).
For `CCCOc1ccc([C@H]2[C@H](C(=O)O)[C@@H](c3ccc4c(c3)OCO4)CN2CC(=O)Nc2c(CC)cccc2CC)cc1`, the remaining binding was 83% (cell-free assay, competition with immobilised ligand; 1 µM).
`N#CCCc1ccc2c(c1)-c1[nH]c3ccc([N+](=O)[O-])cc3c1CC(=O)N2` gave a remaining signal of 99.7% (cell-free assay; 0.5 µM).
`CC/C(=N\NC(=O)NCc1cccc(O)c1)c1ccc(O)c(C)c1O` gave an inhibition of 2.5% (enzyme activity, inhibitor; 0.1 µM).
`CSc1cccnc1N1CCN(Cc2nc3ccccc3[nH]2)CC1` has a remaining binding of 80% (cell-free assay, competition with immobilised ligand; 1 µM).
With `Cc1cc(NC(=O)c2cccc3cc(-c4cccc5[nH]nc(N)c45)ccc23)ccc1F` the activity vs control was 92% (enzyme activity, inhibitor; 0.1 µM).
`Cc1ccc(Nc2nccc(N(C)c3ccc4c(C)n(C)nc4c3)n2)cc1S(N)(=O)=O` has an inhibition of -9% (enzyme activity, inhibitor; 0.3 µM).
`CN1CCN(c2cnc3c(C4CCN(C(=O)c5ccc(OC(F)(F)F)cc5N)CC4)ncnc3c2)CC1` gave a remaining binding of 100% (cell-free assay, competition with immobilised ligand; 1 µM).
`Cc1cnc(NC2CCOCC2)nc1-n1cnc(C(=O)NC(CN)c2cc(F)cc(Cl)c2)c1` (centres unmarked) gave a remaining activity of 88% (enzyme activity, inhibitor, radiometric; 1 µM).
